# A selection: hits, their analogues and other compounds. The true share with any hit is near 2.1%.
# PAX8 inh HTS: inhibitors of PAX8-driven TPO luciferase reporter, primary screen, RMG-I cells, single concentration; SteadyGlo, 24 h; inhibition, % at 12.6 µM; 360,000 compounds, 1.2% hits; AID 652154, 2013;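 active means mean replicate inhibition at least 60% with every replicate also reaching 60%; inconclusive means only one of the two criteria is met; inactive means mean below 60% and not all replicates reaching 60%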;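 further: luciferase light reporting Pax8 driven TPO promoter activity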
# PGC1a acetyl inh: inhibitors of PGC1a acetylation signal, primary screen, cell-based, U2OS, AlphaScreen, inhibitor mode | AlphaScreen anti-acetyl-lysine; with virally co-expressed GCN5 acetyltransferase | AID 651687, 2012 | 350,000 compounds, 0.17% hits | inhibition, % at 15.6 µM;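 active means every replicate shows inhibition of at least 40%; inconclusive means mean inhibition at least 40% but some replicate below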
# EWS-Fli inh: EWS/Fli-driven NR0B1 reporter inhibitors, primary screen, A673 cells, NR0B1 luciferase, luminescence, MLPCN library; viability-normalised; inhibition, % at 12.6 µM; 350,000 compounds, 0.67% hits;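 active means mean inhibition of at least 50% after viability correction, with every replicate also passing that limit; inconclusive means mean reaches 50% but only one of two replicates passes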;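 further: firefly luciferase signal divided by Alamar Blue viability fluorescence both relative to DMSO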
# XiGFP reactiv: activators of inactive X chromosome reactivation, primary screen, imaging, XiGFP fibroblasts, GFP high-content imaging, set 2; activation, % at 7.58 µM; 360,000 compounds, 0.055% hits; XiGFP mouse fibroblasts, % GFP-positive cells imaging, 3 d; cells co-treated with 5-aza-dC sensitizer; scaled so ellipticine positive control = 100%;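 active means mean normalized replicate activation at least 10% and every replicate at or above 10%; inconclusive means only one of the two criteria met; inactive means mean below 10% and not all replicates reach 10%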
#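 Material: XiGFP fibroblasts, SV40-immortalized. Buffer or medium: DMEM plus 5-aza-dC sensitizer. Compound: single concentration per compound, delivered by pin transfer. Times: 3 days compound exposure. Controls: ellipticine 6 µM.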
# AF4-AF9 inh: inhibitors of AF4 peptide binding to AF9, primary screen, biochemical, AlphaScreen, biotin-AF4 peptide, FLAG-AF9, single point. AID 651704, 2012. Protein AF-9 (Homo sapiens), P42568. inhibition, % at 10 µM. 350,000 compounds, 0.47% hits;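 active means every replicate reaching a set inhibition limit, whatever the replicate mean, cut at about 25% in these data; inconclusive means mean inhibition reaches that limit but some replicates miss it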
# Target sequence (P42568 whole entry, looked up): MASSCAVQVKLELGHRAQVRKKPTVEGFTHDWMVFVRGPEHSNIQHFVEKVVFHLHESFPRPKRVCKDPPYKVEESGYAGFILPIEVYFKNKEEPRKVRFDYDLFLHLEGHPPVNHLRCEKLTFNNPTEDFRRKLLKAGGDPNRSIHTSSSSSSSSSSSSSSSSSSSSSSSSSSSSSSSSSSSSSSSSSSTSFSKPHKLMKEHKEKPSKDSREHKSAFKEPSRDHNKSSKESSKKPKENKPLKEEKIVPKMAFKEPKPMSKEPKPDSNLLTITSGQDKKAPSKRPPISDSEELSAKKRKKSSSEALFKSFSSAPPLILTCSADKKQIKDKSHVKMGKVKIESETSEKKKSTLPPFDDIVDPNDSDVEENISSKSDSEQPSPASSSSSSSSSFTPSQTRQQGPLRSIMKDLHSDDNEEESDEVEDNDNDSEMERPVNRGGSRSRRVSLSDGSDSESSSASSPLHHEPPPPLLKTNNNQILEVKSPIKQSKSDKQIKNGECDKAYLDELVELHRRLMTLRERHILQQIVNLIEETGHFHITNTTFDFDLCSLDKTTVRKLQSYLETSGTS
# INS-1E GSIS act: GLuc luminescence reporter in INS-1E cells, primary screen for activators of glucose-dependent secretion of insulin; INS-1E GLuc reporter insulin secretion, 2-3 h; activation, % at 16.6 µM; 370,000 compounds, 0.61% hits;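 active means lowest replicate activation of at least 40%, so every replicate reaches that level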
# Hits are given with their value; i = inactive; ? = inconclusive; nt = no result given; + = active, no number; ! = not active in a repeat.
SMILES,PAX8 inh HTS,PGC1a acetyl inh,EWS-Fli inh,XiGFP reactiv,AF4-AF9 inh,INS-1E GSIS act
Cc1cccc(N2CCN(C(=S)Nc3ccc4nc(N5CCN(C)CC5)cc(C)c4c3)CC2)c1C,i,i,56,i,i,i
COc1ccccc1N=C1SC(C(=O)Nc2cccc(Cl)c2Cl)C(N)=C1C(N)=O (centres undefined),i,i,55,i,i,i
CC(=O)N(C)C[C@@H]1Oc2cc(C#Cc3ccccc3F)ccc2S(=O)(=O)N([C@H](C)CO)C[C@@H]1C,nt,i,i,i,i,i
CN1C2CCC1/C(=C\c1ccc(F)cc1)C(=O)/C2=C/c1ccc(F)cc1,i,nt,nt,i,nt,i
Cc1cccc(C(=O)NCc2nnc(SCC(=O)N3CCN(c4ccccc4)CC3)n2C)c1,nt,i,nt,nt,nt,i
COc1cc(-c2noc(C)c2/C=C/c2ccc(OC(C)=O)cc2)cc(OC)c1OC,69.3,i,63.8,i,i,nt
Cc1nnc(N2C(=O)c3cccc4c([N+](=O)[O-])ccc(c34)C2=O)s1,i,i,68.2,27.0,i,i
Cc1ccc(C)c(NC(=S)NC(NC(=O)/C=C/c2ccccc2)C(Cl)(Cl)Cl)c1 (centres undefined),68,i,nt,nt,nt,nt
CC(=O)N1CCCCN2[C@H](CO)[C@H](c3ccc(-c4cccc(C)c4)cc3)[C@H]2C1,i,i,i,i,i,i
Cc1ccc(S(=O)(=O)N(C)C[C@@H]2OCCCC[C@H](C)Oc3ccc(NS(=O)(=O)c4ccc(F)cc4)cc3C(=O)N([C@H](C)CO)C[C@@H]2C)cc1,70,i,i,i,i,i
Cc1ccc(S(=O)(=O)Nc2cccc3c2O[C@H](CN(C)Cc2ccc(Oc4ccccc4)cc2)[C@@H](C)CN([C@@H](C)CO)C3=O)cc1,i,i,i,i,i,i
CC(C)NC(=O)N(C)C[C@@H]1Oc2ncc(-c3ccccc3F)cc2C(=O)N([C@@H](C)CO)C[C@@H]1C,nt,i,i,i,i,i
COc1cccc(C(=O)Nc2cc(C)c3c(=O)oc4ccccc4c3n2)c1,i,i,i,i,43,nt
COc1ccc(CN(C)C[C@@H]2OCCCC[C@H](C)Oc3ccc(NC(=O)Nc4ccc5c(c4)OCO5)cc3C(=O)N([C@H](C)CO)C[C@@H]2C)cc1,i,i,i,i,i,i
C[C@H](CO)N1C[C@H](C)[C@H](CN(C)Cc2ccc(Cl)c(Cl)c2)Oc2ccc(NC(=O)Nc3ccc(F)cc3)cc2CC1=O,i,i,i,i,i,i
CCn1c(CNC(=O)c2cccc(C)c2)nnc1SCC(=O)N1CCOCC1,i,nt,nt,i,i,43.7
O=C1CC(c2ccc(O)cc2)Oc2cc(O)cc(O)c21 (centres undefined),i,i,i,i,i,i
O=C(Cc1ccncc1)NCC[C@@H]1CC[C@H](NC(=O)C2CC2)[C@@H](CO)O1,i,i,i,i,i,i
O=C(NCC[C@@H]1CC[C@@H](NC(=O)C2CCCCC2)[C@@H](CO)O1)c1cc(Cl)cc(Cl)c1,i,i,i,i,i,i
C#CCOCCOCCOCCNc1nc(N2CCN(C(=O)[C@H](CO)n3cc([C@@H](N)C(C)C)nn3)CC2)nc(N2CCN(C(=O)[C@H](CCCCN)n3cc([C@@H](N)[C@H](C)CC)nn3)CC2)n1,i,nt,i,i,41.8,nt
O=C(NCC1OCCc2ccccc21)c1ccc(NC(=O)c2cccc(Br)c2)cc1 (centres undefined),i,i,nt,i,nt,253
C/C(=N\Nc1ccc2nncn2n1)c1ccccn1,63,i,i,i,i,i
Cc1cc(Br)c2c(c1)C1(OCCO1)C(=O)N2,i,nt,i,i,i,41
COc1cccc(S(=O)(=O)N[C@H]2C=C[C@H](CC(=O)NCc3ccncc3)O[C@H]2CO)c1,nt,i,nt,i,i,i
O=C(C1CCCC1)N1CC2(C1)[C@@H](c1ccccc1)[C@@H](CO)N2C(=O)CC1CC1,nt,i,i,i,i,i
SMILES,PAX8 inh HTS,PGC1a acetyl inh,EWS-Fli inh,XiGFP reactiv,AF4-AF9 inh,INS-1E GSIS act
C#CCN(C[C@@H]1[C@@H](OC(=O)NC2CC2)[C@@H](OC(=O)NC2CC2)CN(C(=O)OC(C)C)N1C(=O)OC(C)C)S(=O)(=O)c1ccc(C)cc1,i,i,i,i,i,i
C[C@@H]1CN([C@H](C)CO)S(=O)(=O)c2ccc(C#Cc3ccccc3F)cc2O[C@H]1CN(C)C(=O)c1ccc2c(c1)OCO2,63.1!,i,i,i,i,i
Cc1ccc(S(=O)(=O)N(C)C[C@H]2Oc3c(NC(=O)Nc4ccc(C(F)(F)F)cc4)cccc3C(=O)N([C@@H](C)CO)C[C@H]2C)cc1,?,i,i,i,i,i
Cc1ccc(S(=O)(=O)Nc2ccc3c(c2)C(=O)N([C@@H](C)CO)C[C@@H](C)[C@@H](CN(C)S(=O)(=O)c2ccc(F)cc2)OCCCC[C@@H](C)O3)cc1,68,i,i,i,i,i
CN(CC(=O)Nc1cccc(F)c1)C(=O)Cn1c(=O)cnc2ccccc21,i,nt,i,i,29.0,i
Cc1cc(C2=NNC(=NC3CC3)SC2)c(C)n1Cc1ccco1,i,nt,72,i,i,i
COc1ccccc1CCn1cnc(-c2ccc(F)cc2)c1CC(C)C,i,nt,i,i,i,120
COc1ccc(S(=O)(=O)NC(N)=NCCc2ccc(OC)c(OC)c2)cc1C,i,nt,i,i,i,i
Cc1ccccc1N(Cc1cc(=O)[nH]c2ccccc12)C(=O)C(C)C,i,nt,i,i,i,i
COc1ccccc1N1CCN(c2ccnc3cc(Cl)ccc23)CC1,i,nt,54,i,i,i
CN(C)CC(CCC(CN(C)C)C(O)(c1ccccc1)c1ccccc1)C(O)(c1ccccc1)c1ccccc1 (centres undefined),86.7,nt,i,i,i,i
COc1ccc(S(=O)(=O)Nc2ccc3c(c2)C(=O)N([C@@H](C)CO)C[C@H](C)[C@@H](CN(C)Cc2ccc(C(F)(F)F)cc2)OCCCC[C@H](C)O3)cc1,106,i,i,i,i,i
COC(=O)COc1ccc(/C=N/NC(=O)CN(c2ccccc2OC)S(=O)(=O)c2ccccc2)cc1,69.5,nt,i,i,i,i
CCc1ccc(-n2cc(-c3ccc(F)cc3)[n+]3c2SCCC3)cc1,i,i,i,i,i,i
O=C(CC(Nc1ccccc1)C(=O)O)c1ccccc1 (centres undefined),nt,i,nt,nt,nt,nt
CN(C)N1C(N)=C(C#N)C(c2ccc3c(c2)OCO3)C2=C1CCCC2=O (centres undefined),i,i,i,i,26,i
OC[C@@H]1Nc2ccc(C#Cc3ccc(F)cc3)cc2[C@H]2[C@@H]1CCN2Cc1nccs1,i,i,i,i,nt,i
CCn1c2ccccc2c2cc(NC(=O)CNCc3ccccc3OC)ccc21,i,nt,57,i,i,i
COc1cc(NC(=O)c2c(-c3ccccc3Cl)noc2C)c2ncccc2c1,i,i,i,i,i,51
C[C@@H]1CN([C@H](C)CO)C(=O)c2cc(NC(=O)c3ccccc3)ccc2O[C@@H](C)CCCCO[C@@H]1CN(C)Cc1ccc(C(F)(F)F)cc1,91.3,i,i,i,i,i
CNC[C@H]1Oc2c(NC(=O)Nc3ccc4c(c3)OCO4)cccc2C(=O)N([C@@H](C)CO)C[C@H]1C,i,i,i,i,i,i
O=C(N/N=C/c1cc(Cl)ccc1O)c1ccc(Br)cc1,?,nt,nt,i,nt,41
C[C@@H]1CN([C@H](C)CO)C(=O)Cc2cc(N(C)C)ccc2O[C@H]1CN(C)Cc1ccccc1,i,i,i,i,i,i

# Assay outcomes deposited in PubChem BioAssay by Broad Institute.
